Screens deposited in PubChem BioAssay by several laboratories.
Only a selection was taken, and hits are over-represented in it overall.
Hep lipid drop: hepatic lipid droplet formation modulation; AML12 mouse hepatocytes, oleate lipid droplets, BODIPY imaging; inhibition, % at 6.5 µM; 0.4% of 240,000 active; AID 1656;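 active = lipid droplet intensity inhibited by at least 50%, with more than 500 cells counted; inconclusive = wells with under 300 cells, treated as cytotoxic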
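Technique: fluorescence imaging, 20x objective, two fields per well / Assay system: AML12 hepatocytes (mouse) / Measure: % inhibition of lipid droplet signal / Doses: 6.5 µM single-point dosing / Incubation: overnight exposure / Reagent: 100 µM oleic acid challenge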
T cruzi inh: T. cruzi replication inhibition | 1.4% of 300,000 active | inhibition, % (concentration not given with the values) | AID 1885 | T. cruzi beta-gal in NIH3T3, luminescence, 90 h;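 active = mean inhibition across valid replicates above about 55%, limit read from the data; inconclusive = mean below that limit but half or more replicates reach it; inactive = mean below it, under half of replicates reach it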;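 note: signal also drops with host cell toxicity which is not excluded here; 0% = plate median of DMSO wells and 100% = zero luminescence signal; higher percent means less beta-gal luminescence so fewer parasites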
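Assay system: NIH/3T3 host cells with β-galactosidase reporter T. cruzi; input: 5,000 host fibroblasts per well; compound: single 50 nL compound addition per well in DMSO; timing: ≥90 h infection period, 3 h prior cell attachment; measured by: GalScreen β-gal luminescence, detergent lysis, 60 min; evaluation: percent inhibition of parasite-derived β-gal signal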
DTT redox prof: compounds producing H2O2 with reducing agent – biochemical, NIH compound library profiling, artefact control for MLSCN library redox annotation, primary screen; activation, % at 10 µM; DTT-dependent redox cycling H2O2, phenol red/HRP absorbance; 100% = 100 µM peroxide control, 0% = buffer; 0.03% of 200,000 active;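 active = activation of at least 50% relative to the plate's high and low controls in the primary single-dose screen; inactive = activation below 50%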;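 note: compound incubated with DTT at 0.8 mM final as the reducing agent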
L major viab: Leishmania major promastigote growth inhibition. AID 1063. inhibition, % at 10 µM. Leishmania major promastigotes, resazurin fluorescence viability. 9% of 200,000 active; in the data active = inhibition above about 50%;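 note: promastigotes grown with compound for 44 hours at 28 °C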
MPTP inh: permeability transition pore inhibition | isolated mouse mitochondria, Ca2+ swelling absorbance, 30 min | inhibition, % at 10 µM | 1.4% of 360,000 active;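 active = inhibition of 50% or more, scaled per plate between neutral and stimulator controls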;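 note: 0% = DMSO wells given calcium and 100% = 1 mM EGTA wells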
Lmaj promast 1uM: inhibitors of Leishmania major promastigote growth, repeat at 1 uM | shares compounds with L major viab | L. major promastigote growth, resazurin fluorescence, 48 h | inhibition, % at 1 µM | 13% of 1,100 active;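 active = inhibition above about 50% in both repeat tests, limit read from the data; inconclusive = one repeat under the set limit, the other over it; inactive = both repeats under the set limit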
An asterisk follows results filed as active; ? = inconclusive; . = no result shown.

SMILES	Hep lipid drop	T cruzi inh	DTT redox prof	L major viab	MPTP inh	Lmaj promast 1uM
O=C(O)c1ccc(Cl)c(S(=O)(=O)Nc2ccc3cn[nH]c3c2)c1	-10.4	4.5	-1.7	4.3	-0.3	.
CC(C)c1ccc(/C=N/Nc2ccc(C(=O)O)cc2)cc1	-4.5	27.4	0.1	56.6*	2.3	-19.9
Cc1cc(C)c2c(CC(=O)NC3CCS(=O)(=O)C3)coc2c1 (stereo unspecified)	5.6	-4.9	.	.	-1.6	.
CN1CCC(C2(O)c3ccccc3CSc3sccc32)CC1 (stereo unspecified)	-10.9	.	0.6	66.6*	1.6	-7.5
CC1=CCC(/C=N\Nc2nnc3c(n2)[nH]c2ccccc23)CC1 (stereo unspecified)	-1.1	-4.8	0.7	51.8*	.	-0.7
CCc1ccc(/C=C/c2c[nH]c3ccccc23)[n+](CC)c1	-3.6	40.4	-0.1	100.0*	1.3	9.6
O=C(CN1CCCc2ccccc21)N/N=C/c1ccccc1	2.3	17.8	0.4	11.8	0.7	.
CN1CCN(c2nc(-c3ccc(Cl)cc3)nc3ccccc23)CC1	-5.0	41.6	.	.	-1.8	.
C=CC[N+](C)(C)CCCNC(=O)/C=N/O	-1.6	-9.7	-0.3	73.3*	4.7	-7.8
COc1ccccc1N1CCN(C(=S)Nc2cccc(C)c2)CC1	-25.8	-37.6	-0.2	0.8	1.7	.
CC1=CC2(O)OCCN(CCO)C2=CC1=O (stereo unspecified)	-16.7	-18.5	1.8	99.0*	0.4	-10.1
O=C(c1ccccc1)c1c2c(cc3sc4ccccc4[n+]13)-c1cccc3cccc-2c13	-66.7	.	7.1	100.4*	45.4	100.0*
CCN(CC)c1ccc(/C=N/NC(=O)c2cccc(S(=O)(=O)N3CCOCC3)c2)c(O)c1	-5.8	65.1*	0.0	100.1*	0.3	-31.0
N#Cc1ccc(-c2csc(NC3=NCCCCC3)n2)cc1	-17.6	-6.8	0.3	87.1*	-2.4	-5.2
CCCc1nc2ccc(NC(=O)c3cccs3)cc2c(=O)n1Cc1ccc(Cl)cc1	-8.1	51.6	-0.3	72.4*	6.7	-7.3
O=C(COC(=O)c1ccc(Cl)c(S(=O)(=O)N2CCCCC2)c1)NCC1CCCO1 (stereo unspecified)	-3.7	-9.0	-0.1	-2.2	-0.8	.
Cc1c(NC(=O)c2cccc(NS(C)(=O)=O)c2)c(=O)n(-c2ccccc2)n1C	-4.9	-3.2	.	.	-0.4	.
O=C(NC(=S)N1CCN(C(c2ccccc2)c2ccccc2)CC1)c1ccc(S(=O)(=O)N2CCOCC2)cc1	-7.1	24.0	-1.0	99.5*	2.0	-2.9
CC(/C=N/NC(=O)c1cc(-c2ccncc2)nc2ccccc12)=C\c1ccco1	?	-14.4	0.6	88.6*	-0.3	19.2
O=C(COC(=O)c1cncc(Br)c1)NCc1ccc(Cl)cc1	-0.5	2.3	.	.	1.9	.
O=C1CC2(CCN(C(=O)c3ccc(F)cc3)CC2)Oc2ccccc21	.	-7.6	.	.	-1.6	.
O=C(/C=C1\NC2(CCCC2)Cc2ccccc21)N1CCOCC1	-2.3	-8.9	2.4	87.6*	6.6	-2.4
Cc1nn(-c2cccc(C(F)(F)F)c2)c(Cl)c1/C=N/Nc1cccc(C(=O)O)c1	11.1	-4.5	0.2	90.1*	-0.1	-8.0
Cc1cccc(-c2cc3c(N=O)c4ccccc4c-3n[nH]2)c1	1.7	62.0*	-1.0	64.3*	28.5	52.8*
Nc1ccc(C2=Nc3cccc4cccc(c34)N2)cc1	-4.9	-21.1	3.9	23.3	1.4	.
SMILES	Hep lipid drop	T cruzi inh	DTT redox prof	L major viab	MPTP inh	Lmaj promast 1uM
COc1ccccc1Nc1nc(N)nc(CN2CCC(Cc3ccccc3)CC2)n1	3.3	13.5	1.6	17.6	-0.6	.
CCOC(=O)C(=O)N(Nc1ccccc1C)c1ccccc1C	-4.2	-9.1	0.3	-0.7	0.2	.
C(=N\N1CCOCC1)/c1nc(-c2ccccc2)n2ccccc12	3.1	-3.5	-0.6	2.3	2.1	.
CN(C)S(=O)(=O)c1cccc(-c2cn3cc(Cl)ccc3n2)c1	5.9	.	0.1	99.2*	-0.5	-8.7
CCNC(=S)N(Cc1c(C)noc1C)c1ccccc1	-0.9	-18.2	0.3	50.9*	-0.4	-5.5
C(#CCN1CCOCC1)COCCOC(c1ccccc1)c1ccccc1	-10.8	-14.7	0.1	-3.2	-3.5	.
CCC(CC)NCC(O)COc1ccc(Br)cc1 (stereo unspecified)	-2.2	.	-1.9	66.2*	1.8	5.8
O=[N+]([O-])c1ccc2c(c1)c(-c1ccccc1)nc1nncn12	14.8	-17.0	0.1	56.2*	-0.8	-15.4
CCOC(=O)c1ccc(N=c2sc(C(=O)OC)cc(=O)n2Cc2ccco2)cc1	8.3	42.3	-1.1	99.6*	0.2	46.4
COc1cc(OC)cc(C(=O)N[C@H](C(=O)NC2=NCCS2)C(C)C)c1	.	.	.	.	0.1	.
CCOc1ccccc1N(C(=O)Nc1cccc(Cl)c1)C1=NC(C)CS1 (stereo unspecified)	-14.8	-15.9	-0.1	81.2*	41.1	7.2
CCC(=O)c1ccc(OCC(=O)NCc2ccccc2CN2CCCC2)cc1	.	.	.	.	-0.3	.
N#C/C(=C\c1cn(CCOc2ccccc2)c2ccccc12)C(=O)NCc1cccs1	-46.9	-1.3	0.1	55.0*	0.6	-13.4
COc1ccccc1OCCNC1CCCC1	.	-1.2	-0.1	-3.4	0.7	.
O=C(Nc1ccc(Cl)cc1Cl)C1=Cc2ccccc2OC1	25.6	-19.4	0.3	-5.9	-0.4	.
Cc1ccc(-c2nnc(N3CCN(c4ccccn4)CC3)c3ccccc23)cc1	-8.5	29.3	1.4	90.6*	-2.1	6.4
O=C(Nc1ccccn1)c1cccc(S(=O)(=O)N2CCCC2)c1	0.5	-3.2	.	.	-1.5	.
Cc1ncc(CN2CCN(C(C)C)C(CCO)C2)s1 (stereo unspecified)	4.2	5.3	-0.7	0.0	-1.0	.
CCOc1ccc(CCNC(=O)CCC(=O)c2cccs2)cc1OCC	.	.	.	.	-0.9	.
COc1cc(NS(=O)(=O)c2c(C(=O)N3CCOCC3)c(C)n(C)c2C)cc(OC)c1OC	21.5	-4.8	.	.	-1.1	.
O=C1CC(Sc2nnnn2C2CCCCC2)C(=O)N1c1ccccc1 (stereo unspecified)	-1.5	32.9	-2.1	-2.4	0.2	.
Cc1cc(C(F)(F)F)nn1CC(=O)Nc1ccc(Br)c2cccnc12	-16.9	-0.2	2.9	96.4*	0.8	-13.7
COc1cscc1C(N)=O	5.8	-10.0	.	.	0.1	.
CCOC(=O)N1CCN(C(=O)CSc2ccc(C(=O)OC)cc2[N+](=O)[O-])CC1	-0.7	-1.8	.	.	0.1	.
CCCN(Cc1cc2ccc(C)cc2[nH]c1=O)S(=O)(=O)c1ccccc1	14.9	9.3	0.2	63.5*	-1.5	-12.2
